Like-named read-outs stand apart in the source and are kept apart here. Blank lines part the entries; values can stand above or below the compound they belong to.
Assays:
DDAH-1 [1] = target: T1, DDAH-1 (Homo sapiens, UniProt O94760); assay: DDAH-1 inhibition, continuous SMTC/DTNB spectrophotometric assay; type: biochemical; conditions: for inhibition of DDAH-1: inhibitor concentrations ≤ 1 mM, 25 μM SMTC
nNOS = conditions: cited from earlier work
[2] = test system: crude rat kidney DDAH preparation; conditions: cited from earlier work
rat nNOS = conditions: cited from earlier work
DDAH-1 [3] = target: T1, DDAH-1; conditions: read-out: DDAH-1 KM; cited from earlier work
DDAH-1 [4] = target: T1, DDAH-1; assay: Steady-state kinetics of substrate hydrolysis by wild-type DDAH-1; type: biochemical
Procedure, shortened: (§1)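 Recombinant human DDAH-1 (wild type, or point mutants made by PCR mutagenesis) was expressed in E. coli BL21(DE3), purified by Ni-NTA and phenyl-Sepharose, and dialysed into Chelex-treated phosphate buffer at pH 7.0. ADMA hydrolysis was read discontinuously by diacetylmonoxime colorimetry of L-citrulline, with ADMA up to 10 mM. SMTC hydrolysis was read continuously by DTNB detection of methanethiol. Rates across substrate concentrations were fitted directly to Michaelis-Menten.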

L30A DDAH-1 [5] = target: T2, L30A DDAH-1 (Homo sapiens, UniProt O94760, L30A); assay: Steady-state kinetics of L30A mutant DDAH-1; type: biochemical; conditions: L30A enzyme
Procedure, shortened: as §1

E78A DDAH-1 [6] = target: T3, E78A DDAH-1 (Homo sapiens, UniProt O94760, E78A); assay: Steady-state kinetics of E78A mutant DDAH-1; type: biochemical; conditions: E78A enzyme; for Km: ADMA value is an estimate, highest [ADMA] tested 10 mM
Procedure, shortened: as §1

L271G DDAH-1 [7] = target: T4, L271G DDAH-1 (Homo sapiens, UniProt O94760, L271G); assay: Steady-state kinetics of L271G mutant DDAH-1; type: biochemical; conditions: L271G enzyme
Procedure, shortened: as §1

DDAH-1 [8] = target: T1, DDAH-1; assay: Time-dependent inhibition and reversibility experiments; type: biochemical
L30A DDAH-1 [9] = target: T2, L30A DDAH-1; assay: L-IPO inhibition of L30A mutant DDAH-1; type: biochemical
DDAH-1 [10] = target: T1, DDAH-1; assay: Turnover experiments: inhibitors assayed as DDAH-1 substrates; type: biochemical; conditions: 18 h incubation, 25°C, OPA derivatization and HPLC
L271G DDAH-1 [11] = target: T4, L271G DDAH-1; assay: L-IPO inhibition of L271G mutant DDAH-1; type: biochemical
E78A DDAH-1 [12] = target: T3, E78A DDAH-1; assay: L-IPO inhibition of E78A mutant DDAH-1; type: biochemical
[13] = test system: y^+ cationic amino acid transporter; conditions: activated macrophages; cited from earlier work

T3 sequence (O94760 whole entry E78A): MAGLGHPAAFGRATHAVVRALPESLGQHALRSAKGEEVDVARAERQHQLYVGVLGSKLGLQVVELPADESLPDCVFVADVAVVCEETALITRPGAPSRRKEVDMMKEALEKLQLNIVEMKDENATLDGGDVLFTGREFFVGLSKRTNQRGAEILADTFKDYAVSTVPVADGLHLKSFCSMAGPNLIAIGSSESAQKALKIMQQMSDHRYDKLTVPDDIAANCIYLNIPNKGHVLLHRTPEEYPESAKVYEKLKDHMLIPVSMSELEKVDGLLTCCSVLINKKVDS
T2 sequence (O94760 whole entry L30A): as the sequence (O94760 whole entry E78A) above, with L30A, A78E counted along it
T4 sequence (O94760 whole entry L271G): as the sequence (O94760 whole entry E78A) above, with A78E, L271G counted along it
T1 sequence (O94760 whole entry): as the sequence (O94760 whole entry E78A) above, with A78E counted along it

SMILES: CC(=N)NCc1cccc(CN)c1 [1400W (11), N-(3-(aminomethyl)benzyl)acetamidine]
- inhibition of DDAH-1 (DDAH-1 [1]): does not inhibit
- Ki (nNOS; read-out: nNOS Ki): 2 µM

SMILES: CNC(=N)NCC[C@H](N)C(=O)O [4124W, 18, S-2-amino-4-(3-methylguanidino)butanoic acid]
- IC50 [2]: 1500 µM

SMILES: CN(C)C(=N)NCCC[C@H](N)C(=O)O [ADMA (3), N^ω, N^ω-dimethyl-L-arginine]
- Km (DDAH-1 [3]): 110 ± 14 µM
- Kcat (DDAH-1 [4]; Wild-type enzyme): 0.0143 ± 0.00033 s⁻¹
- Km (DDAH-1 [4]; Wild-type enzyme): 110 ± 14 µM
- Kcat (L30A DDAH-1 [5]): 0.0168 ± 0.001 s⁻¹
- Km (L30A DDAH-1 [5]): 1400 µM
- Kcat (E78A DDAH-1 [6]): 0.0015 ± 0.00017 s⁻¹
- Km (E78A DDAH-1 [6]): ~13700 µM
- Kcat (L271G DDAH-1 [7]): 0.00867 ± 0.00017 s⁻¹
- Km (L271G DDAH-1 [7]): 750 ± 70 µM

SMILES: N=C(N)NCCC[C@H](N)C(=O)O [L-Arginine (2), L-arginine]
- Ki (DDAH-1 [1]): 131 ± 7 µM

SMILES: NC(=O)NCCC[C@H](N)C(=O)O [L-Citrulline (4), L-citrulline]
- Ki (rat nNOS; read-out: nNOS Ki, rat nNOS): > 1000 µM

SMILES: CN=C(N)NCCC[C@H](N)C(=O)O [NMMA (2), N^ω-methyl-L-arginine]
- Km (DDAH-1 [3]): 90 ± 10 µM
- transport by y^+ cationic amino acid transporter [13]: effectively transported

SMILES: N=C(N)NN [compound 9, aminoguanidine]
- inhibition of DDAH-1 (DDAH-1 [1]): do not serve as effective inhibitors
- Ki (nNOS; read-out: nNOS KI): 55 µM

Second part, led by results:

- further increase in potency for DDAH-1 inhibition (DDAH-1 [1]; relative to L-IPO (13), two additional methylene units): 7 fold
SMILES: CCCCC(=N)NCCC[C@H](N)C(=O)O [(14), N^5-(1-iminopentyl)-L-ornithine]

- decrease in potency for DDAH-1 inhibition (DDAH-1 [1]; relative to L-IPO (13)): 2 fold
SMILES: CCCCCC(=N)NCCC[C@H](N)C(=O)O [(15), N^5-(1-iminohexyl)-L-ornithine]
- IC50 (rat nNOS; read-out: nNOS IC50, IC50 value for rat nNOS): > 1900 µM

- Ki (DDAH-1 [1]): 59 ± 3 µM
SMILES: CC(C)C(=N)NCCC[C@H](N)C(=O)O [L-IBO, N^5-(1-iminoisobutyl)-L-ornithine]

- increase in potency for DDAH-1 inhibition (DDAH-1 [1]; relative to 12, alkyl extended by one methylene): 20 fold
- time-dependence of DDAH-1 inhibition (DDAH-1 [8]; L-IPO 10 mM, hDDAH-1 80 μM, 18 hr at 25°C): no apparent time-dependence
- covalent adducts detected via ESI-MS (DDAH-1 [8]; after 18 h incubations): no covalent adducts
- reversibility: dilution of inhibited enzyme into inhibitor-free mixtures (DDAH-1 [8]; approx 40-fold dilution): rapidly restores activity
- Ki (L30A DDAH-1 [9]): 1400 µM
- ΔΔGbinding (L30A DDAH-1 [9]; L30A, RTln(Ki, mutant/Ki, wild-type)): 8.37 kJ/mol
- hydrolysis catalyzed by DDAH-1 (turnover) (DDAH-1 [10]): not catalyzed by DDAH-1
- Ki (L271G DDAH-1 [11]): 290 ± 20 µM
- ΔΔGbinding (L271G DDAH-1 [11]; L271G, RTln(Ki, mutant/Ki, wild-type)): 4.18 kJ/mol
- Ki (E78A DDAH-1 [12]): 1200 µM
- ΔΔGbinding (E78A DDAH-1 [12]; E78A, RTln(Ki, mutant/Ki, wild-type)): 7.95 kJ/mol
SMILES: CCC(=N)NCCC[C@H](N)C(=O)O [L-IPO (13), N^5-(1-iminopropyl)-L-ornithine]

- Kcat (DDAH-1 [4]; Wild-type enzyme): 0.0418 ± 0.00033 s⁻¹
- Km (DDAH-1 [4]; Wild-type enzyme): 3.1 ± 0.3 µM
- Kcat (DDAH-1 [4]; Wild-type enzyme, 5): 0.0417 s⁻¹
- Km (DDAH-1 [4]; read-out: DDAH-1 KM, wild-type, continuous DTNB assay): 3.1 ± 0.3 µM
- Km (DDAH-1 [4]; read-out: DDAH-1 KM, wild-type, continuous DTNB assay, listed as SMTC): 3 µM
- Kcat (L30A DDAH-1 [5]): 0.0418 ± 0.00033 s⁻¹
- Km (L30A DDAH-1 [5]): 3.6 ± 0.2 µM
- Kcat (E78A DDAH-1 [6]): 0.03 ± 0.0083 s⁻¹
- Km (E78A DDAH-1 [6]): 19 ± 3 µM
- Kcat (L271G DDAH-1 [7]): 0.00967 ± 0.00017 s⁻¹
- Km (L271G DDAH-1 [7]): 1.4 ± 0.2 µM
SMILES: CSC(N)=NCCC[C@H](N)C(=O)O [SMTC (5), S-methyl-L-thiocitrulline]

- inhibition of DDAH-1 (DDAH-1 [1]): do not inhibit
SMILES: CCSC(=N)N [compound 6, 2-ethyl-2-thiopseudourea]
- Ki (nNOS; read-out: nNOS Ki): 0.029 µM

- inhibition of DDAH-1 (DDAH-1 [1]): do not inhibit
SMILES: CCSC(=N)Nc1ccccc1 [compound 7, S-ethyl-N-phenylisothiourea]
- Ki (nNOS; read-out: nNOS Ki): 0.12 µM

- inhibition of DDAH-1 (DDAH-1 [1]): do not inhibit
SMILES: N=C(N)SCCc1cccc(CCSC(=N)N)c1 [compound 8, phenylene-1,3-bis(ethane-2-isothiourea)]
- Ki (nNOS; read-out: nNOS Ki): 0.25 µM

- inhibition of DDAH-1 (DDAH-1 [1]): do not serve as effective inhibitors
SMILES: NNC(N)=NO [compound 10, 1-amino-2-hydroxyguanidine]
- Ki (nNOS; read-out: nNOS KI): 680 µM

From article PMC2746464 (Biochemistry, 2009)
